Screening data (PubChem)
Shown are actives, neighbours in structure and some others; about 1.5% of the full set was active somewhere.
GalR3 antag – human GalR3 antagonism; 360,000 tested, 0.44% active; HEK293 GalR3-CNG cAMP membrane potential fluorescence; galR3 body fused to GalR1 C-terminus; inhibition, % at 3 µM; AID 651719; O60755;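 active = inhibition above the screen-wide average plus 3 SD, cut at about 13% in these data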;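 also: forskolin and galanin both at EC90 stimulate the cells; cAMP rise reported by CNG channel membrane potential dye signal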
Target sequence (O60755 1-299 limits assumed): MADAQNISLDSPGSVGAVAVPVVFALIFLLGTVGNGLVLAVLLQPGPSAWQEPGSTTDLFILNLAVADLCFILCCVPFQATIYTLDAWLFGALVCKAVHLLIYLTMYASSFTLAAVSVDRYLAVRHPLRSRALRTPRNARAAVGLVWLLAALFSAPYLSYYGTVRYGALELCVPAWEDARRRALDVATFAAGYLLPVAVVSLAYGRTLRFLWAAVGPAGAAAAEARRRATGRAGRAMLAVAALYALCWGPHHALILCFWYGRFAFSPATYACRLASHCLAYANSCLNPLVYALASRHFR
NR2E3 ag-1 – agonists of human nuclear receptor NR2E3 | GST-NR2E3/biotin-RetCOR TR-FRET, 1536-well | inhibition of corepressor binding, % at 4.78 µM | 320,000 tested, 0.12% active | AID 2300;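 active = percent inhibition above the cutoff of mean plus 3 SD of all tested compounds, set per screening campaign, cut at about 20% in these data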
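Test system: GST-NR2E3 and biotin-RetCOR proteins | Quantity: 1.35 nM GST-tagged NR2E3 final | Medium: Tris pH 7.5 | Also added: 7 nM biotin-RetCOR | Dosing: Compound at 4.8 µM, single dose | Timing: 5 h at 4 °C | Detection: Time-resolved FRET | Read-out basis: Percent inhibition | Benchmarks: Biotin wells as high control, 0.6% DMSO wells as low control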
NR2E3 ag-2 – activates human NR2E3 receptor; CHO-S Gal4-NCOR/VP16-NR2E3 two-hybrid, luciferase; inhibition of corepressor binding, % at 3.98 µM; 360,000 tested, 0.35% active; AID 602229;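 active = inhibition above the mean of all tested compounds plus 3 SD, cut at about 70% in these data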;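 also: higher means lower luciferase signal from less NR2E3 corepressor binding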
JMJD2C inh – inhibitors of human GASC-1 (JMJD2C) demethylase. GST-JMJD2C(1-420) H3K9me3 demethylation, DELFIA europium. inhibition, % at 2.35 µM. 330,000 tested, 0.069% active. AID 2099;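 active = more than half of a compound's replicate wells show inhibition beyond 50%, single wells judged on their own value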;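 also: signal counts dimethyl H3K9 product captured on neutravidin plate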
Jurkat NFkB inh – lowers PMA/ionomycin-induced NF-kB signal in Jurkat cells; inhibition, % at 4 µM; 330,000 tested, 0.53% active; AID 435003; PMA/ionomycin-induced NF-kB luciferase reporter, luminescence; in the data active = inhibition above about 50%
697 NFkB inh – lowers PMA/ionomycin-induced NF-kB signal in 697 B cells; 697 B-cell NF-kB luciferase reporter, 16 h; 330,000 tested, 0.33% active; inhibition, % at 4 µM; in the data active = inhibition above about 35%
Jurkat NFkB conf – inhibitors of the PMA/ionomycin-induced NF-kB reporter in Jurkat cells, retest; 2,700 tested, 27% active; inhibition, % at 4 µM; Jurkat NF-kB luciferase, 16 h; shares compounds with Jurkat NFkB inh;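 active = inhibition reaching about 45% at 4 µM in either replicate, limit read from the data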
Hits are given with their value; . = inactive; / = not tested or not shown.

SMILES | GalR3 antag | NR2E3 ag-1 | NR2E3 ag-2 | JMJD2C inh | Jurkat NFkB inh | 697 NFkB inh | Jurkat NFkB conf
COC(=O)CSc1nsc(SCC(=O)OC)n1 | . | . | . | . | 62 | . | .
CCn1c(SCc2c(Cl)cccc2Cl)nc2nc3c(cc2c1=O)CCCC3 | . | . | . | . | 55 | . | .
COC(=O)Nc1ccc(S(=O)(=O)N2CCCc3ccccc32)cc1 | . | . | . | . | 61 | . | 56
CCN(CC)c1ccc(NC(=O)CSc2nc(C3CC3)nc3ccccc23)cc1C | . | . | . | . | 59 | . | .
CC(C)Nc1ccc(C(CC(N)=O)NC(=O)Cc2ccc(Br)cc2)cc1[N+](=O)[O-] (stereo not drawn) | . | . | . | . | 84 | . | 58
COc1ccc(CN(C)C(=O)c2ccc(COc3ccccc3)cc2)c(OC)c1 | . | . | . | . | . | . | /
Cn1c(=O)c2c(ncn2CC(=O)OCC(=O)Nc2ccccc2)n(C)c1=O | . | . | . | . | . | . | /
O=C(Nc1cccc(C(=O)NC2CC2)c1)c1ccc(Cl)c(S(=O)(=O)N2CCOCC2)c1 | . | . | . | . | . | . | /
C/C(=N\NC(=O)c1nnn(-c2nonc2N)c1-c1ccc2c(c1)OCO2)c1ccc(C)cc1 | . | . | . | . | . | . | /
N#C/C(=N\Nc1cccc(F)c1)C(=N)N1CCCCCC1 | . | . | . | . | . | . | .
O=C(Nc1ccc2ccccc2n1)Nc1ccccc1F | . | . | . | . | . | . | /
Cc1noc(/C=C/N(C)C)c1S(=O)(=O)N(C)Cc1ccc(F)cc1 | . | . | . | . | . | . | /
Cn1nnnc1Sc1ncnc2scc(-c3ccc(F)cc3)c12 | . | . | . | . | . | . | /
CC(C)c1[nH]nc2c1C(c1cccc(C(F)(F)F)c1)N(Cc1ccccc1)C2=O (stereo not drawn) | . | / | / | / | / | / | /
CC(=O)c1cc2c(cc1NC(=O)c1cc(C)nn1-c1ccccc1)OCO2 | . | . | . | . | 55 | . | .
CCCN(CCC)S(=O)(=O)c1ccc(C(=O)OCCN2C(=O)c3cccc4c(N5CCOCC5)ccc(c34)C2=O)cc1 | / | . | . | . | . | . | /
CN(C)Cc1ccc(CNC(=O)COc2ccc3ccccc3c2)cc1 | . | . | . | . | . | . | /
O=C(c1cccc(N2CCCC2=O)c1)N1CCN(c2cccc(Cl)c2)CC1 | / | . | . | . | 53 | . | .
COc1ccc(C2(c3ccc(OC)cc3)NC(=O)N(CC(=O)N(C)C3CCC(C)CC3)C2=O)cc1 (stereo not drawn) | . | . | . | . | . | . | /
Cc1ccc(NS(=O)(=O)c2ccc(-n3cccn3)cc2)c(C)c1 | . | . | . | . | . | . | /
COc1cc(/C=N/NC(=O)c2cc(C3CC3)[nH]n2)ccc1O | . | . | . | . | . | . | /
O=C(COc1ccccc1)NCc1ccccc1 | . | . | . | . | . | . | /
CCOC(=O)c1[nH]c(C)c(C(=O)Nc2ccccc2F)c1C | . | . | . | . | 52 | . | .
O=C(/C=C/Nc1ccc(F)cc1F)c1ccco1 | . | . | . | . | . | . | /
CCOC(=O)c1sc2nc(SCC(=O)NCc3ccco3)n(Cc3ccccc3)c(=O)c2c1C | . | . | . | . | . | . | /
SMILES | GalR3 antag | NR2E3 ag-1 | NR2E3 ag-2 | JMJD2C inh | Jurkat NFkB inh | 697 NFkB inh | Jurkat NFkB conf
COc1ccccc1C(=O)Nc1nc2cc3c(cc2s1)OCCO3 | / | . | . | . | . | . | .
CCCC(=O)Nc1sc(Cc2ccccc2)c(C)c1C(N)=O | . | . | . | . | . | . | /
COc1cc(OC)c(/C=N/NC(=O)c2ccncc2)cc1Br | . | . | . | . | . | . | /
CC(=O)N1c2ccc(S(=O)(=O)N3CCC(C(=O)N4CCC(C)CC4)CC3)cc2CC1C (stereo not drawn) | . | . | . | . | . | . | /
CCOC(=O)C(=CNc1nc(-c2ccccc2)c(C(=O)Nc2ccc(-c3ccccc3)cc2)s1)C(=O)OCC | . | . | . | . | . | . | /
Cc1ccc(-c2nc3n(n2)Cc2ccccc2-3)cc1 | . | . | . | . | . | . | /
CN1CCN(c2ccc(NC(=O)c3sc4ccccc4c3Cl)cc2)CC1 | . | . | . | . | . | . | .
CCC1(c2ccccc2)NC(=O)N(CC(=O)Nc2cc(C(F)(F)F)ccc2N2CCCC2)C1=O (stereo not drawn) | . | . | . | . | 54 | . | .
Fc1ccc2c(Cl)c(-c3nnc(-c4cccs4)o3)sc2c1 | . | . | . | . | . | . | .
COc1ccc(C)cc1NC(=O)CNC(C)C(=O)Nc1cc(Cl)ccc1Cl (stereo not drawn) | . | . | . | . | . | . | /
Clc1ccc(OCc2nc(-c3ccncc3)no2)c(Br)c1 | . | . | . | . | . | . | .
Cc1noc(C)c1COc1ccc(CC(=O)NCc2ccccc2)cc1 | . | . | . | / | 62 | . | .
COc1cc(/C=C/C(=O)c2ccc([N+](=O)[O-])o2)ccc1O | . | . | . | . | 70.8 | . | 47.5
COc1ccccc1OCC(=O)NNC(=O)C1CCN(c2ncnc3sc(C)c(C)c23)CC1 | . | . | . | . | . | . | /
Nc1c(C(=O)Nc2ccc3c(c2)OCCO3)nnn1Cc1ccc(Br)cc1 | . | . | . | . | . | . | .
COc1cccc(-c2noc(-c3cccs3)n2)c1 | . | . | . | . | . | . | .
O=C1CCCc2nc(N3CCc4ccccc43)ncc21 | . | . | . | . | . | . | .
O=C(COc1ccc(Oc2ccccc2)cc1)NCc1cn2ccccc2n1 | . | . | . | . | 63 | . | .
C#Cc1ccc([C@@H]2C=C(C(=O)N3CCN(Cc4ccccc4)CC3)O[C@H](OCCCCO)C2)cc1 | / | . | 75 | . | 80 | . | .
Fc1ccc(/C=N/NC(=S)Nc2cccnc2)cc1F | . | . | . | . | . | . | /
COc1ccc(-n2ncc3c(NC(C)C)ncnc32)cc1 | . | . | . | . | . | . | .
Cc1cccc(-n2ncc3c(NCc4cccnc4)ncnc32)c1 | . | . | . | . | . | . | /
CC(NC(=O)c1ccco1)c1nc(-c2ccc(Cl)cc2)no1 (stereo not drawn) | . | . | . | . | . | . | /
c1ccc(-c2cn(-c3ccccc3)c3[n+]2CCCS3)cc1 | . | . | . | . | . | . | /
CC(=O)N1CCCc2cc(S(=O)(=O)N3CCCC(C(=O)N4CCN(c5ccccc5)CC4)C3)ccc21 (stereo not drawn) | . | . | . | . | . | . | /
SMILES | GalR3 antag | NR2E3 ag-1 | NR2E3 ag-2 | JMJD2C inh | Jurkat NFkB inh | 697 NFkB inh | Jurkat NFkB conf
COC(=O)c1ccccc1NC(=O)c1cc2ccccc2o1 | . | . | . | . | . | . | /
O=C(CSc1nnc(-c2ccc(Br)cc2)o1)Nc1cccc(C(=O)O)c1 | . | . | . | . | 75 | . | .
CC1N(C(=O)N2CCOCC2)CCN1S(=O)(=O)c1ccc(Cl)cc1 (stereo not drawn) | . | . | . | . | . | . | /
Cc1cc(C)n(-c2ccc(NC(=O)C3CCN(Cc4ccc(C)o4)CC3)cc2)n1 | . | . | . | . | . | . | /
CCOC(=O)N1CCC(NC(=O)c2ccc3c(c2)N(C)C(=O)/C(=C/c2cccc(OC)c2)S3)CC1 | . | . | . | . | 53 | . | .
Cn1c(=O)cc(OCC(=O)NC2CCCCC2)c2ccccc21 | . | . | . | . | . | . | /
